Measured values taken from ChEMBL document CHEMBL3297682, “Synthesis and anticancer activity of γ-(triazolyl ethylidene)butenolides and polyfunctional pyrrolinones” (Eur J Med Chem, 2014).
Active and inactive are the calls of the source. The calls are words filed in the database; no cut-off is given here.

Key:
MDA-MB-231 [1] = experiment: Induction of apoptosis in human MDA-MB-231 cells assessed as viable cells compound treated 1 hr post 10 mM ROS inhibitor NAC addition measured after 24 hrs by Annexin-V/PI staining based flow cytometry (reference value: 84.94%); format: functional
PC-3 [2] = experiment: Antiproliferative activity against human PC3 cells after 24 hrs by MTT assay; format: functional, cell-based; details: PC-3, 24 h
Outline: (§1)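 1×10^4 cells/well seeded in DMEM with 10% FBS and antibiotic-antimycotic, grown 24 h at 37 °C under 5% CO2. Compounds diluted in phenol red-free DMEM with 2% FBS and given for 24 h, with vehicle control. MTT (5 mg/mL, 20 µL) added for 3 h. Formazan dissolved in DMSO, absorbance read at 570 nm. IC50 is the concentration giving 50% growth inhibition.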

MDA-MB-231 [3] = experiment: Induction of apoptosis in human MDA-MB-231 cells assessed as early apoptotic cells at 11 uM measured after 24 hrs by Annexin-V/PI staining based flow cytometry (reference value: 19.77%); format: functional
Outline: (§2)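 MDA-MB-231 cells (1×10^6) seeded in six-well plates, grown overnight, then exposed 24 h to 11 or 22 µM. Cells trypsinized, washed in PBS, stained with Annexin-V-FITC and propidium iodide using a kit, and analysed by flow cytometry. Compared with untreated vehicle control.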

MCF7 [4] = experiment: Induction of cell cycle arrest in human MCF7 cells assessed as accumulation at subG1 phase at IC50 concentration measured after 24 hrs by propidium iodide staining based flow cytometry; format: functional
Outline: (§3)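 1×10^6 cells seeded in six-well plates and treated 24 h. Floating and trypsinized adherent cells pooled and fixed in 70% ethanol. Cells washed in PBS, then stained 30 min at room temperature in the dark with 30 µg/mL propidium iodide in PBS containing RNase A. DNA content measured by flow cytometry.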

MCF7 [5] = experiment: Antiproliferative activity against human MCF7 cells after 24 hrs by MTT assay; format: functional, cell-based; details: MCF7, 24 h; outline: as §1
MDA-MB-231 [6] = experiment: Induction of apoptosis in human MDA-MB-231 cells assessed as viable cells at 22 uM measured after 24 hrs by Annexin-V/PI staining based flow cytometry (reference value: 71.87%); format: functional; details: MDA-MB-231, 24 h, read-out: Activity; outline: as §2
U-937 [7] = experiment: Induction of cell cycle arrest in human U937 cells assessed as accumulation at subG1 phase at IC50 concentration measured after 24 hrs by propidium iodide staining based flow cytometry; format: functional; outline: as §3
MDA-MB-231 [8] = experiment: Induction of reactive oxygen species production in human MDA-MB-231 cells after 24 hrs by DCFH-DA dye based flow cytometry; format: functional, cell-based
Outline: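 MDA-MB-231 cells (1×10^6) seeded 24 h in six-well plates, then treated 24 h. Cells harvested, washed in PBS and fixed in absolute methanol. Cells resuspended in PBS with 15 µg/mL DCFH-DA for 30 min in the dark, then pelleted, taken up in PBS, and fluorescence read by flow cytometry.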

MDA-MB-231 [9] = experiment: Induction of apoptosis in human MDA-MB-231 cells assessed as viable cells measured after 24 hrs by Annexin-V/PI staining based flow cytometry (reference value: 84.94%); format: functional
MDA-MB-231 [10] = experiment: Induction of apoptosis in human MDA-MB-231 cells assessed as late apoptotic cells measured after 24 hrs by Annexin-V/PI staining based flow cytometry (reference value: 2.91%); format: functional
MDA-MB-231 [11] = experiment: Increase in phosphorylated p38 level in human MDA-MB-231 cells after 24 hrs by western blot analysis; format: functional, cell-based
Outline: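 MDA-MB-231 cells (1×10^6) seeded 24 h, then treated 24 h at 11 and 22 µM. Cells lysed in ice-cold RIPA and protein measured by Bradford. 40 µg protein run on SDS-PAGE and transferred to PVDF. Membranes blocked with 1% BSA, probed overnight at 4 °C for p-p38 and total p38, then with HRP secondary for 2 h.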

HEK293 = experiment: Cytotoxicity against human HEK293 cells after 24 hrs by MTT assay; format: cell-based; details: HEK293, 24 h; outline: as §1
MDA-MB-231 [12] = experiment: Induction of cell cycle arrest in human MDA-MB-231 cells assessed as accumulation at subG1 phase at IC50 concentration measured after 24 hrs by propidium iodide staining based flow cytometry; format: functional; outline: as §3
MDA-MB-231 [13] = experiment: Induction of apoptosis in human MDA-MB-231 cells assessed as late apoptotic cells at 22 uM measured after 24 hrs by Annexin-V/PI staining based flow cytometry (reference value: 6.11%); format: functional; outline: as §2
MDA-MB-231 [14] = experiment: Induction of apoptosis in human MDA-MB-231 cells assessed as viable cells at 11 uM measured after 24 hrs by Annexin-V/PI staining based flow cytometry (reference value: 71.87%); format: functional; details: MDA-MB-231, 24 h, read-out: Activity; outline: as §2
MDA-MB-231 [15] = experiment: Antiproliferative activity against human MDA-MB-231 cells after 24 hrs by MTT assay; format: functional, cell-based; details: MDA-MB-231, 24 h; outline: as §1
HCT-116 [16] = experiment: Antiproliferative activity against human HCT116 cells after 24 hrs by MTT assay; format: functional, cell-based; details: HCT-116, 24 h; outline: as §1
HCT-116 [17] = experiment: Induction of cell cycle arrest in human HCT116 cells assessed as accumulation at subG1 phase at IC50 concentration measured after 24 hrs by propidium iodide staining based flow cytometry; format: functional; outline: as §3
MDA-MB-231 [18] = experiment: Induction of apoptosis in human MDA-MB-231 cells assessed as early apoptotic cells compound treated 1 hr post 10 mM ROS inhibitor NAC addition measured after 24 hrs by Annexin-V/PI staining based flow cytometry (reference value: 11.31%); format: functional
PC-3 [19] = experiment: Induction of cell cycle arrest in human PC3 cells assessed as accumulation at subG1 phase at IC50 concentration measured after 24 hrs by propidium iodide staining based flow cytometry; format: functional; outline: as §3
MDA-MB-231 [20] = experiment: Induction of apoptosis in human MDA-MB-231 cells assessed as necrotic cells measured compound treated 1 hr post 10 mM ROS inhibitor NAC addition measured after 24 hrs by Annexin-V/PI staining based flow cytometry (reference value: 0.84%); format: functional
MDA-MB-231 [21] = experiment: Induction of apoptosis in human MDA-MB-231 cells assessed as early apoptotic cells at 22 uM measured after 24 hrs by Annexin-V/PI staining based flow cytometry (reference value: 19.77%); format: functional; outline: as §2
MDA-MB-231 [22] = experiment: Effect on phosphorylated p38 level in human MDA-MB-231 cells at 11 uM after 24 hrs by western blot analysis pretreated with ROS inhibitor NAC; format: functional, cell-based
Outline: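 MDA-MB-231 cells pretreated with NAC, then exposed to compound at 11 µM for 24 h. Lysates in RIPA quantified by Bradford. 40 µg protein resolved by SDS-PAGE and blotted to PVDF. Membranes blocked with 1% BSA, probed overnight at 4 °C for phospho-p38 and p38, then with HRP secondary.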

U-937 [23] = experiment: Antiproliferative activity against human U937 cells after 24 hrs by MTT assay; format: functional, cell-based; details: U-937, 24 h; outline: as §1
MDA-MB-231 [24] = experiment: Induction of apoptosis in human MDA-MB-231 cells assessed as necrotic cells measured after 24 hrs by Annexin-V/PI staining based flow cytometry (reference value: 0.84%); format: functional
MDA-MB-231 [25] = experiment: Induction of apoptosis in human MDA-MB-231 cells assessed as late apoptotic cells at 11 uM measured after 24 hrs by Annexin-V/PI staining based flow cytometry (reference value: 6.11%); format: functional; outline: as §2
MDA-MB-231 [26] = experiment: Induction of apoptosis in human MDA-MB-231 cells assessed as necrotic cells at 22 uM measured after 24 hrs by Annexin-V/PI staining based flow cytometry (reference value: 2.24%); format: functional; outline: as §2
MDA-MB-231 [27] = experiment: Induction of apoptosis in human MDA-MB-231 cells assessed as early apoptotic cells measured after 24 hrs by Annexin-V/PI staining based flow cytometry (reference value: 11.31%); format: functional
MDA-MB-231 [28] = experiment: Induction of apoptosis in human MDA-MB-231 cells assessed as necrotic cells at 11 uM measured after 24 hrs by Annexin-V/PI staining based flow cytometry (reference value: 2.24%); format: functional; outline: as §2
MDA-MB-231 [29] = experiment: Induction of apoptosis in human MDA-MB-231 cells assessed as late apoptotic cells compound treated 1 hr post 10 mM ROS inhibitor NAC addition measured after 24 hrs by Annexin-V/PI staining based flow cytometry (reference value: 2.91%); format: functional

COC1=C(OC)C(O)(CCn2cc(-c3ccc(C(C)(C)C)cc3)nn2)NC1=O (stereo not given)
Activity (MDA-MB-231 [1]): 81.36% | IC50 (PC-3 [2]): 30.4 µM | Activity (MDA-MB-231 [3]): 27.35% | Activity (MCF7 [4]): Active | IC50 (MCF7 [5]): > 100 µM | viability at 22 µM (MDA-MB-231 [6]): 48.8% | Activity (U-937 [7]): Active | Activity (MDA-MB-231 [8]): Active | Activity (MDA-MB-231 [9]): 56.21% | Activity (MDA-MB-231 [10]): 10.98% | Activity (MDA-MB-231 [11]): Dose-dependent effect | IC50 (HEK293): 62 µM | Activity (MDA-MB-231 [12]): Active | Activity (MDA-MB-231 [13]): 6.95% | viability at 11 µM (MDA-MB-231 [14]): 67.8% | IC50 (MDA-MB-231 [15]): 11.3 µM | IC50 (HCT-116 [16]): 50.3 µM | Activity (HCT-116 [17]): Active | Activity (MDA-MB-231 [18]): 13.91% | Activity (PC-3 [19]): Active | Activity (MDA-MB-231 [20]): 1.112% | Activity (MDA-MB-231 [21]): 41.92% | Activity (MDA-MB-231 [22]): inactive | IC50 (U-937 [23]): > 100 µM | Activity (MDA-MB-231 [24]): 0.76% | Activity (MDA-MB-231 [25]): 3.38% | Activity (MDA-MB-231 [26]): 2.35% | Activity (MDA-MB-231 [27]): 32.05% | Activity (MDA-MB-231 [28]): 1.48% | Activity (MDA-MB-231 [29]): 3.61%
